From article PMC4629852 (Nature chemical biology, 2015)

Experiments:
VHL complex = VHL complex (Homo sapiens, UniProt P40337); assay: Competitive binding fluorescence polarization vs HIF1α-derived peptide
RIPK2 [1] = molecular target: T1, RIPK2 (Homo sapiens, UniProt O43353); assay: RIPK2 degradation in THP-1 monocytes by immunoblotting; type: cell-based
In short: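 THP-1 cells were cultured in RPMI 1640 + 10% FBS at 37 °C, 5% CO₂. Cells (5 × 10⁶) were treated with a dose range for 16 h, or at 30 nM for a time course. Options were a 1 h pretreatment with 1 μM epoxomicin, or washout after 4 h with PBS washes and fresh medium. RIPK2 was detected by western blot.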

[2] = molecular target: VHL-RIPK2 ternary complex (Homo sapiens, UniProt O43353+P40337); type: binding; settings: THP-1 lysate
In short: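 THP-1 lysate in Tris/glycerol/MgCl₂/NaCl/vanadate/0.008% NP40 buffer was adjusted to 5 mg ml⁻¹. Lysate (10 mg protein) was incubated with compound at 3, 30 or 300 nM, or DMSO, for 2 h at 4 °C. It was then captured for 2 h at 4 °C on anti-VHL or IgG1κ control agarose beads. Eluates were analysed by immunoblot and LC-MS, as log₂ fold changes over replicates (≥2 unique peptides).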

RIPK2 [3] = molecular target: RIPK2 (Homo sapiens, UniProt O43353+P40337); assay: In vitro ubiquitination in reconstituted E1-E2-VHL cascade; type: biochemical
In short: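 Three-stage reaction at room temperature. First, RIPK2 (500 nM final) was autophosphorylated with [³²P]γ-ATP for 10 min in Tris/KCl/Mg/Mn/DTT buffer, pH 7.5. Ubiquitination buffer (2 mM ATP) was then added with VHL (250 nM final) and test compound at various concentrations. Separately, UbE1 (25 nM), Ubc4 (250 nM) and ubiquitin (116 μM) were precharged. The mixtures were combined and quenched over time. ³²P was converted to moles of RIPK2 (five phosphopeptides) and compared with moles of compound.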

RIPK2 [4] = molecular target: T1, RIPK2; assay: Expression proteomics in THP-1 cells; type: cell-based; settings: THP-1, 30 nM, 6, 18 and 24 h
ERRα [5] = molecular target: T2, ERRα (Homo sapiens, UniProt P11474); assay: ERRα degradation in MCF-7 cells by immunoblotting; type: cell-based
T2 sequence (P11474 1-423): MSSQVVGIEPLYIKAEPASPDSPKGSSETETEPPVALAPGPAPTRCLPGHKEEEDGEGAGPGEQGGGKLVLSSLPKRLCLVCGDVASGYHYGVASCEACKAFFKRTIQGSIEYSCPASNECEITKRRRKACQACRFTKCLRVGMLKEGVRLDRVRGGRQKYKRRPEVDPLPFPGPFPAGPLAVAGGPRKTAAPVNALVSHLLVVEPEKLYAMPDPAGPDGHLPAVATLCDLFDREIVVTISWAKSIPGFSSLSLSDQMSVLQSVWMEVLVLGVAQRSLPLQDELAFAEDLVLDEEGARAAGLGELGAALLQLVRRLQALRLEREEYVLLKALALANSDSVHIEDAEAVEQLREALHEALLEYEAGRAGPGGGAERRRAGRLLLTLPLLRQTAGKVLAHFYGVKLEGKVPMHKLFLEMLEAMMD
In short: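 MCF7 cells were grown in DMEM/F12 + 10% FBS at 37 °C, 5% CO₂. They were seeded at 70% confluency, attached overnight, then treated with test compound for 8 h. An optional 1 h pretreatment with 1 μM epoxomicin preceded compound. Lysates were BCA-normalised, run on 4–12% gels, transferred to PVDF, milk-blocked and probed overnight with anti-ERRα.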

HIF1α = assay: ODD-luciferase assay of HIF1α processing by VHL; type: cell-based
THP-1 cells = assay: Cellular toxicity; type: cell-based, human; settings: any concentration, Supplementary Fig. 7
MAPKAPK3 [6] = molecular target: T3, MAPKAPK3 (Homo sapiens, UniProt Q16644); assay: Kinobeads competition binding; settings: below the limit of detection
MAPKAPK3 [7] = molecular target: T3, MAPKAPK3; assay: Expression proteomics in THP-1 cells; type: cell-based; settings: THP-1, 30 nM; of ~7,000 proteins only RIPK2 and MAPKAPK3
In short: (§1)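 THP-1 cells were seeded at 3 × 10⁶ cells/well in RPMI1640 + 10% heat-inactivated FBS. They were exposed to 30 nM test compound for 6, 18 or 24 h; the 18 h arm was run in biological duplicate. Cells were collected on ice, washed twice in cold PBS, snap-frozen and SDS-lysed. Proteins were reduced, alkylated, gel-separated, trypsin-digested and quantified proteome-wide by LC-MS/MS.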

RIPK3, ABL and TESK = assay: Expression proteomics in THP-1 cells; type: cell-based, human; settings: THP-1, 30 nM
In short: as §1

ERRα [8] = molecular target: T2, ERRα; assay: Expression proteomics in MCF-7 cells; type: cell-based; settings: MCF-7, 100 nM and 500 nM, 4, 8 or 24 h
In short: (§2)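 MCF-7 cells were plated 1 day before treatment at 1 × 10⁶ cells/well in MEM + 10% FBS + 1% NEAA + sodium pyruvate. They were treated in biological duplicate for the indicated times, scraped into ice-cold PBS and lysed in 2% SDS (95 °C, 3 min). Benzonase digestion followed (37 °C, 1.5 h), then BCA. Proteins were reduced with DTT, alkylated with iodoacetamide, gel-separated, trypsin-digested and quantified by LC-MS/MS.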

BCR = molecular target: T4, BCR (Homo sapiens, UniProt P11274); assay: Expression proteomics in MCF-7 cells; type: cell-based; settings: MCF-7, 500 nM, prolonged incubation, P < 0.05
T4 sequence (P11274 1-1271): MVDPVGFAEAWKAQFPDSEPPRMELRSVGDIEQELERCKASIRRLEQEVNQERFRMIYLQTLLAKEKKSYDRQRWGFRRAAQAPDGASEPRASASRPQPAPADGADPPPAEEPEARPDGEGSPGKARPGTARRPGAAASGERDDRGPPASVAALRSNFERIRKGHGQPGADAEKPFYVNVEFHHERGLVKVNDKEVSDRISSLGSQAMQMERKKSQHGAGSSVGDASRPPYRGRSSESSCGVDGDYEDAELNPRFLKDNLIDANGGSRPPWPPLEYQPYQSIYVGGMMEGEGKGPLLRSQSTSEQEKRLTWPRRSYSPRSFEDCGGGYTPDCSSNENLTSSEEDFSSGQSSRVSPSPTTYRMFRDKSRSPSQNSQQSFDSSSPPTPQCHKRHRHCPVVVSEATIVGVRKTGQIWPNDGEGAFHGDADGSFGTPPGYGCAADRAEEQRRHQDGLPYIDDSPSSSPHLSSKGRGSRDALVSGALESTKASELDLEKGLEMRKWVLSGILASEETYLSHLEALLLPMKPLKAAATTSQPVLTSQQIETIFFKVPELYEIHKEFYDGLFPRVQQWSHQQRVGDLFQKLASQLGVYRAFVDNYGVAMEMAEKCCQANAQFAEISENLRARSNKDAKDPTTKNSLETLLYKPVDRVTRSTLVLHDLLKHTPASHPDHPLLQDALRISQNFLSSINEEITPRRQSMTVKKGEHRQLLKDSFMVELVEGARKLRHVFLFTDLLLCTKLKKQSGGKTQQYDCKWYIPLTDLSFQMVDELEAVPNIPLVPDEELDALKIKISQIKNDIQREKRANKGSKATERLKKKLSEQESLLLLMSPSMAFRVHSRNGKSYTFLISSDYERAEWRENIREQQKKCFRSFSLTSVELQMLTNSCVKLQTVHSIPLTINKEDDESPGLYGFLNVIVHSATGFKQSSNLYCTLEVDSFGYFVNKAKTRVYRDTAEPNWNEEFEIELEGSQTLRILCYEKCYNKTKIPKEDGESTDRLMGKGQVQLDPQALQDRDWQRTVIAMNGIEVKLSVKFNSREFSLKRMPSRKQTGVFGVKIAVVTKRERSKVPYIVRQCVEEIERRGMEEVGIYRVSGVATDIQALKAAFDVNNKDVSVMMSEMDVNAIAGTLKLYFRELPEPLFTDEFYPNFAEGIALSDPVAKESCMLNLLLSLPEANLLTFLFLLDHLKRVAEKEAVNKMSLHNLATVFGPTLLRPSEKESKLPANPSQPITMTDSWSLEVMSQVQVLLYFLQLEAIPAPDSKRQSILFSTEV
In short: as §2

ERRα [9] = molecular target: T5, ERRα (Mus musculus, UniProt O08580); assay: In vivo ERRα knockdown in mouse tissues, western blotting; settings: mice, 100 mg/kg i.p. every 8 h, four doses, ~5 h after last dose, vs vehicle
T5 sequence (O08580 1-422): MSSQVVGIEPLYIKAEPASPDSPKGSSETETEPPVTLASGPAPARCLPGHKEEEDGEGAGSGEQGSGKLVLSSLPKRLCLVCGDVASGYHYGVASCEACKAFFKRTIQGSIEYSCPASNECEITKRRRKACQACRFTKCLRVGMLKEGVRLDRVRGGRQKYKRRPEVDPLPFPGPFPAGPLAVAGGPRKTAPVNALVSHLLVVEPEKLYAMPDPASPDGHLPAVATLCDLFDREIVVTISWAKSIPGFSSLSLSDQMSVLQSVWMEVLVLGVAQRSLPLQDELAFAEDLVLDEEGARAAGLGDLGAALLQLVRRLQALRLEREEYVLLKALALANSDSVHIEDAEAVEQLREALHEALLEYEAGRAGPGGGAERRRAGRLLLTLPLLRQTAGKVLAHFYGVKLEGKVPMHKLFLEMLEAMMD

ERRα [10] = molecular target: T2, ERRα; assay: In vivo ERRα knockdown in MDA-MB-231 tumor xenografts in mice, western blotting; settings: 100 mg/kg i.p. every 8 h, four doses, ~5 h after last dose, vs vehicle

SMILES: Cc1ncsc1-c1ccc(CNC(=O)[C@H]2C[C@H](O)CN2C(=O)[C@@H](NC(=O)COCCOCCOCCOCCOc2cc3nccc(Nc4ccc5scnc5c4)c3cc2S(=O)(=O)C(C)(C)C)C(C)(C)C)cc1 [PROTAC_RIPK2_epi]
- binding to VHL (VHL complex; concentrations up to 10 μM): no binding to VHL
- degradation of RIPK2 (RIPK2 [1]; THP-1 cells, Supplementary Fig. 6f): no degradation of RIPK2
- enrichment of RIPK2 in VHL immunoprecipitate [2]: did not influence the immune-captured proteins or enrich RIPK2 levels
- ubiquitination of RIPK2 (RIPK2 [3]; any concentration (50, 100, 200 nM), up to 35 min): unable to induce ubiquitination
- RIPK2 levels (RIPK2 [4]): neither the PROTAC_RIPK2_epi nor the RIPK2 ligand affected RIPK2 levels

SMILES: COc1cc(/C=C2\SC(=O)N(CCOCCC(=O)N[C@H](C(=O)N3C[C@@H](O)C[C@H]3C(=O)NCc3ccc(-c4scnc4C)cc3)C(C)(C)C)C2=O)ccc1Oc1ccc(C#N)cc1C(F)(F)F [PROTAC_ERRα_epi]
- reduction of ERRα protein levels (ERRα [5]; MCF-7, at concentrations at which the active PROTAC reduced ERRα levels by 50%): ~ 20%

SMILES: Cc1ncsc1-c1ccc(CNC(=O)[C@@H]2C[C@@H](O)CN2C(=O)[C@@H](NC(=O)COCCOCCOCCOCCOc2cc3nccc(Nc4ccc5scnc5c4)c3cc2S(=O)(=O)C(C)(C)C)C(C)(C)C)cc1 [PROTAC_RIPK2]
- IC50 (VHL complex; competition with HIF1α-derived peptide for VHL complex): 660 nM
- window between RIPK2 degradation and modulation of endogenous VHL function (RIPK2 [1]; RIPK2 degradation vs ODD-luciferase): > 1,000 fold
- earliest time at which RIPK2 degradation was observed (RIPK2 [1]; THP-1, 30 nM): 1 h
- time at which RIPK2 degradation was nearly complete (RIPK2 [1]; THP-1, 30 nM): 4 h
- time for protein levels to recover to pre-treatment levels after removal (RIPK2 [1]; THP-1, 4 h pretreatment with 30 nM, washout): ≤ 24 h
- RIPK2 protein levels at high concentration (hook effect) (RIPK2 [1]; THP-1, 16 h, 30 μM): returning to basal levels
- Dmax (RIPK2 [1]; THP-1, 16 h, at concentrations of 10 nM and higher): > 95%
- stabilization of HIF1α (ODD-luciferase) (HIF1α; 30 μM): modest stabilization of HIF1α
- effect on ODD-luciferase levels (HIF1α; concentrations up to 3 μM): no effect
- cellular toxicity (THP-1 cells): No cellular toxicity
- co-recruitment of RIPK2 over background ([2]; 30 nM): up to 16 fold
- change of RIPK2 enrichment ([2]; 300 nM versus 30 nM): reduced by two-fold
- stoichiometry (modified RIPK2 to PROTAC) (RIPK2 [3]; 2.0 pmol PROTAC, final time point): 2.0
- modified RIPK2 (RIPK2 [3]; 2.0 pmol PROTAC, final time point (35 min), 500 nM RIPK2): 4.0 pmol
- Kd (MAPKAPK3 [6]): > 3000 nM
- RIPK2 levels (RIPK2 [4]): induced the degradation of RIPK2 from 6 h onwards
- MAPKAPK3 levels (MAPKAPK3 [7]): significantly degraded
- levels of other kinases bound (RIPK3, ABL and TESK) (RIPK3, ABL and TESK): not degraded

SMILES: COc1cc(/C=C2\SC(=O)N(CCOCCC(=O)N[C@H](C(=O)N3C[C@H](O)C[C@H]3C(=O)NCc3ccc(-c4scnc4C)cc3)C(C)(C)C)C2=O)ccc1Oc1ccc(C#N)cc1C(F)(F)F [PROTAC_ERRα]
- decrease in normalized ERRα levels (ERRα [5]; MCF-7, 1 h pretreatment with 1 μM epoxomicin): 5%
- maximal level of degradation (Dmax) (ERRα [5]; MCF-7 cells, 8 h): 86%
- stabilization of HIF1α (ODD-luciferase) (HIF1α; concentrations up to 30 μM): did not stabilize HIF1α
- ERRα levels (ERRα [8]): decreased levels of ERRα
- BCR levels (BCR): downregulated
- reduction of ERRα levels in heart (ERRα [9]): approximately 44%
- reduction of ERRα levels in kidney (ERRα [9]): approximately 44%
- reduction of ERRα levels in MDA-MB-231 tumors (ERRα [10]): ~39%
